Measurements published in ChEMBL document CHEMBL1921724, “In search of a cytostatic agent derived from the alkaloid lycorine: synthesis and growth inhibitory properties of lycorine derivatives” (Bioorg Med Chem, 2011).

tested on: not listed separately; assay: Growth inhibition of pro-apoptotic stimuli-resistant human U373 cells after 72 hrs by MTT assay; format: functional, U-373MG ATCC; conditions: U373 MG
Procedure, shortened: (§1)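 Cells seeded at 10,000 to 40,000 cells/mL depending on cell type and allowed to attach for 24 h. They were then cultured 72 h with or without compound (untreated control). Living cells were measured by MTT reduction to formazan, read at 570 nm against a 630 nm reference. GI50 was derived from the growth levels.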

Compared with `CC(=O)O[C@H]1[C@H]2c3cc4c(cc3C(=S)N3CCC(=C[C@@H]1OC(C)=O)[C@H]23)OCO4`, `CC(C)(C)C(=O)O[C@H]1C=C2CCN3Cc4cc5c(cc4[C@H]([C@@H]1O)[C@@H]23)OCO5` is 5.1-fold lower in GI50: 46 µM for the first, 9 µM for the second.

Compared with `CC(=O)Oc1cc2c3c(c1)c1cc4c(cc1c(=O)n3CC2)OCO4`, `O=c1c2cc3c(cc2c2cc(O)cc4c2n1CC4)OCO3` is 2.3-fold higher in GI50: 21 µM for the first, 49 µM for the second.

Compared with `O=C(O[C@H]1[C@H]2c3cc4c(cc3CN3CCC(=C[C@@H]1O)[C@H]23)OCO4)c1ccccc1`, `O[C@H]1C=C2CCN3Cc4cc5c(cc4[C@H]([C@@H]1OCc1ccccc1)[C@@H]23)OCO5` is 83-fold higher in GI50: 0.6 µM for the first, 50 µM for the second.

Compared with `O[C@@H]1[C@@H](O)[C@H](O)[C@@]2(O)CCN3Cc4cc5c(cc4[C@H]1[C@H]32)OCO5`, `O=C1C=C2CCN3Cc4cc5c(cc4[C@H]([C@@H]1O)[C@@H]23)OCO5` is lower in GI50: over 100 µM for the first, 45 µM for the second.

tested on: not listed separately; assay: Growth inhibition of pro-apoptotic stimuli-sensitive human Hs683 cells after 72 hrs by MTT assay; format: functional; conditions: Hs 683, 72 h; procedure, shortened: as §1

Compared with `CC(=O)O[C@H]1[C@H]2c3cc4c(cc3C(=S)N3CCC(=C[C@@H]1OC(C)=O)[C@H]23)OCO4`, `CC(C)(C)C(=O)O[C@H]1C=C2CCN3Cc4cc5c(cc4[C@H]([C@@H]1O)[C@@H]23)OCO5` is 3.5-fold lower in GI50: 52 µM for the first, 15 µM for the second.

Going from `CC(=O)Oc1cc2c3c(c1)c1cc4c(cc1c(=O)n3CC2)OCO4` to `O=c1c2cc3c(cc2c2cc(O)cc4c2n1CC4)OCO3`, the GI50 rises from 20 µM to 40 µM (2-fold).

Going from `O=C(O[C@H]1[C@H]2c3cc4c(cc3CN3CCC(=C[C@@H]1O)[C@H]23)OCO4)c1ccccc1` to `O[C@H]1C=C2CCN3Cc4cc5c(cc4[C@H]([C@@H]1OCc1ccccc1)[C@@H]23)OCO5`, the GI50 rises from 4 µM to 80 µM (20-fold).

First: O[C@@H]1[C@@H](O)[C@H](O)[C@@]2(O)CCN3Cc4cc5c(cc4[C@H]1[C@H]32)OCO5
Second: O=C1C=C2CCN3Cc4cc5c(cc4[C@H]([C@@H]1O)[C@@H]23)OCO5
The GI50 of the first is higher: over 100 µM for the first, 3 µM for the second.

tested on: A549; assay: Growth inhibition of pro-apoptotic stimuli-resistant human A549 cells after 72 hrs by MTT assay; format: functional; conditions: A549, 72 h; procedure, shortened: as §1

First: CC(=O)O[C@H]1[C@H]2c3cc4c(cc3C(=S)N3CCC(=C[C@@H]1OC(C)=O)[C@H]23)OCO4
Second: CC(C)(C)C(=O)O[C@H]1C=C2CCN3Cc4cc5c(cc4[C@H]([C@@H]1O)[C@@H]23)OCO5
The GI50 of the first is 8.1-fold higher: 57 µM for the first, 7 µM for the second.

Compared with `CC(=O)Oc1cc2c3c(c1)c1cc4c(cc1c(=O)n3CC2)OCO4`, `O=c1c2cc3c(cc2c2cc(O)cc4c2n1CC4)OCO3` is 1.9-fold higher in GI50: 23 µM for the first, 44 µM for the second.

Going from `O=C(O[C@H]1[C@H]2c3cc4c(cc3CN3CCC(=C[C@@H]1O)[C@H]23)OCO4)c1ccccc1` to `O[C@H]1C=C2CCN3Cc4cc5c(cc4[C@H]([C@@H]1OCc1ccccc1)[C@@H]23)OCO5`, the GI50 rises from 32 µM to 67 µM (2.1-fold).

Compared with `O[C@@H]1[C@@H](O)[C@H](O)[C@@]2(O)CCN3Cc4cc5c(cc4[C@H]1[C@H]32)OCO5`, `O=C1C=C2CCN3Cc4cc5c(cc4[C@H]([C@@H]1O)[C@@H]23)OCO5` is lower in GI50: over 100 µM for the first, 4 µM for the second.

tested on: T98G; assay: Growth inhibition of pro-apoptotic stimuli-resistant human T98G cells after 72 hrs by MTT assay; format: functional; conditions: not given; procedure, shortened: as §1

First: CC(=O)O[C@H]1[C@H]2c3cc4c(cc3C(=S)N3CCC(=C[C@@H]1OC(C)=O)[C@H]23)OCO4
Second: CC(C)(C)C(=O)O[C@H]1C=C2CCN3Cc4cc5c(cc4[C@H]([C@@H]1O)[C@@H]23)OCO5
The GI50 of the first is 4.8-fold higher: 57 µM for the first, 12 µM for the second.

`CC(=O)Oc1cc2c3c(c1)c1cc4c(cc1c(=O)n3CC2)OCO4` and `O=c1c2cc3c(cc2c2cc(O)cc4c2n1CC4)OCO3` are within 1.5-fold of each other in GI50: 29 µM for the first, 41 µM for the second.

`O=C(O[C@H]1[C@H]2c3cc4c(cc3CN3CCC(=C[C@@H]1O)[C@H]23)OCO4)c1ccccc1` and `O[C@H]1C=C2CCN3Cc4cc5c(cc4[C@H]([C@@H]1OCc1ccccc1)[C@@H]23)OCO5` are within 1.5-fold of each other in GI50: 32 µM for the first, 34 µM for the second.

Going from `O[C@@H]1[C@@H](O)[C@H](O)[C@@]2(O)CCN3Cc4cc5c(cc4[C@H]1[C@H]32)OCO5` to `O=C1C=C2CCN3Cc4cc5c(cc4[C@H]([C@@H]1O)[C@@H]23)OCO5`, the GI50 falls from over 100 µM to 38 µM.

tested on: B16-F10; assay: Growth inhibition of pro-apoptotic stimuli-sensitive mouse B16F10 cells after 72 hrs by MTT assay; format: functional; conditions: B16-F10, 72 h; procedure, shortened: as §1

Going from `CC(=O)O[C@H]1[C@H]2c3cc4c(cc3C(=S)N3CCC(=C[C@@H]1OC(C)=O)[C@H]23)OCO4` to `CC(C)(C)C(=O)O[C@H]1C=C2CCN3Cc4cc5c(cc4[C@H]([C@@H]1O)[C@@H]23)OCO5`, the GI50 falls from 30 µM to 5 µM (6-fold).

First: CC(=O)Oc1cc2c3c(c1)c1cc4c(cc1c(=O)n3CC2)OCO4
Second: O=c1c2cc3c(cc2c2cc(O)cc4c2n1CC4)OCO3
The GI50 of the first is 1.9-fold lower: 20 µM for the first, 38 µM for the second.

Going from `O=C(O[C@H]1[C@H]2c3cc4c(cc3CN3CCC(=C[C@@H]1O)[C@H]23)OCO4)c1ccccc1` to `O[C@H]1C=C2CCN3Cc4cc5c(cc4[C@H]([C@@H]1OCc1ccccc1)[C@@H]23)OCO5`, the GI50 rises from 8 µM to 57 µM (7.1-fold).

Compared with `O[C@@H]1[C@@H](O)[C@H](O)[C@@]2(O)CCN3Cc4cc5c(cc4[C@H]1[C@H]32)OCO5`, `O=C1C=C2CCN3Cc4cc5c(cc4[C@H]([C@@H]1O)[C@@H]23)OCO5` is 5.2-fold lower in GI50: 83 µM for the first, 16 µM for the second.

tested on: MCF7; assay: Growth inhibition of human MCF7 cells after 72 hrs by MTT assay; format: functional; conditions: MCF7, 72 h

`CC(=O)O[C@H]1[C@H]2c3cc4c(cc3C(=S)N3CCC(=C[C@@H]1OC(C)=O)[C@H]23)OCO4` and `CC(C)(C)C(=O)O[C@H]1C=C2CCN3Cc4cc5c(cc4[C@H]([C@@H]1O)[C@@H]23)OCO5` are within 1.5-fold of each other in GI50: 35 µM for the first, 36 µM for the second.

Going from `CC(=O)Oc1cc2c3c(c1)c1cc4c(cc1c(=O)n3CC2)OCO4` to `O=c1c2cc3c(cc2c2cc(O)cc4c2n1CC4)OCO3`, the GI50 falls from 50 µM to 9 µM (5.6-fold).

Compared with `O=C(O[C@H]1[C@H]2c3cc4c(cc3CN3CCC(=C[C@@H]1O)[C@H]23)OCO4)c1ccccc1`, `O[C@H]1C=C2CCN3Cc4cc5c(cc4[C@H]([C@@H]1OCc1ccccc1)[C@@H]23)OCO5` is 15-fold higher in GI50: 5 µM for the first, 74 µM for the second.

Going from `O[C@@H]1[C@@H](O)[C@H](O)[C@@]2(O)CCN3Cc4cc5c(cc4[C@H]1[C@H]32)OCO5` to `O=C1C=C2CCN3Cc4cc5c(cc4[C@H]([C@@H]1O)[C@@H]23)OCO5`, the GI50 falls from over 100 µM to 35 µM.

tested on: SK-MEL-28; assay: Growth inhibition of pro-apoptotic stimuli-resistant human SK-MEL-28 cells after 72 hrs by MTT assay; format: functional; conditions: SK-MEL-28, 72 h; procedure, shortened: as §1

First: CC(=O)O[C@H]1[C@H]2c3cc4c(cc3C(=S)N3CCC(=C[C@@H]1OC(C)=O)[C@H]23)OCO4
Second: CC(C)(C)C(=O)O[C@H]1C=C2CCN3Cc4cc5c(cc4[C@H]([C@@H]1O)[C@@H]23)OCO5
The GI50 of the first is 4.7-fold higher: 47 µM for the first, 10 µM for the second.

`CC(=O)Oc1cc2c3c(c1)c1cc4c(cc1c(=O)n3CC2)OCO4` and `O=c1c2cc3c(cc2c2cc(O)cc4c2n1CC4)OCO3` cannot be ordered by GI50: over 100 µM for the first, over 100 µM for the second.

Going from `O=C(O[C@H]1[C@H]2c3cc4c(cc3CN3CCC(=C[C@@H]1O)[C@H]23)OCO4)c1ccccc1` to `O[C@H]1C=C2CCN3Cc4cc5c(cc4[C@H]([C@@H]1OCc1ccccc1)[C@@H]23)OCO5`, the GI50 rises from 4 µM to over 100 µM.

`O[C@@H]1[C@@H](O)[C@H](O)[C@@]2(O)CCN3Cc4cc5c(cc4[C@H]1[C@H]32)OCO5` and `O=C1C=C2CCN3Cc4cc5c(cc4[C@H]([C@@H]1O)[C@@H]23)OCO5` cannot be ordered by GI50: over 100 µM for the first, over 100 µM for the second.

tested on: PC-3; assay: Growth inhibition of human PC3 cells after 72 hrs by MTT assay; format: functional; conditions: PC-3, 72 h

Compared with `CC(=O)O[C@H]1[C@H]2c3cc4c(cc3C(=S)N3CCC(=C[C@@H]1OC(C)=O)[C@H]23)OCO4`, `CC(C)(C)C(=O)O[C@H]1C=C2CCN3Cc4cc5c(cc4[C@H]([C@@H]1O)[C@@H]23)OCO5` is lower in GI50: over 100 µM for the first, 12 µM for the second.

`CC(=O)Oc1cc2c3c(c1)c1cc4c(cc1c(=O)n3CC2)OCO4` and `O=c1c2cc3c(cc2c2cc(O)cc4c2n1CC4)OCO3` are within 1.5-fold of each other in GI50: 33 µM for the first, 48 µM for the second.

First: O=C(O[C@H]1[C@H]2c3cc4c(cc3CN3CCC(=C[C@@H]1O)[C@H]23)OCO4)c1ccccc1
Second: O[C@H]1C=C2CCN3Cc4cc5c(cc4[C@H]([C@@H]1OCc1ccccc1)[C@@H]23)OCO5
The GI50 of the first is 19-fold lower: 5 µM for the first, 97 µM for the second.

Compared with `O[C@@H]1[C@@H](O)[C@H](O)[C@@]2(O)CCN3Cc4cc5c(cc4[C@H]1[C@H]32)OCO5`, `O=C1C=C2CCN3Cc4cc5c(cc4[C@H]([C@@H]1O)[C@@H]23)OCO5` is lower in GI50: over 100 µM for the first, 92 µM for the second.
